Bioassay records (PubChem BioAssay)
KCNQ1 act = potentiators or activators of KCNQ1 channel, primary screen, cell-based, thallium flux, high-throughput | CHO-K1 KCNQ1, thallium flux FluxOR fluorescence; stronger effect = higher value | B-score at 10 µM | hit rate 0.35% among 310,000 | AID 2648, 2010;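 active means fluorescence ratio B-score, a plate-corrected score, at least three library SD, with initial intensity B-score within 5 SD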
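System: Stable KCNQ1 CHO-K1 line | Incubation: 90 min dye loading and 20 min compound exposure, both at room temperature | Measure: Ratio B score | Medium: Assay buffer for compound exposure, DMSO matched across wells | Compound dosing: Single-concentration screen | Probe or stimulus: K+/Tl+ depolarizing stimulus | Measured by: Kinetic FluxOR fluorescence, 10 s baseline plus 110 s post-stimulus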
Kir21 inh = inhibitors of mouse Kir2.1 inward-rectifier potassium channel; Inward rectifier potassium channel 2 (Mus musculus), P35561; hit rate 0.85% among 310,000; B-score at 10 µM; HEK293-Kir2.1, FluxOR thallium flux fluorescence; stronger effect = lower value; AID 1672, 2009;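 active means fluorescence ratio B-score at or below minus 3 SD of library scores, with starting-brightness B-score within 2 SD, cut at about -4.2 in these data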;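 further: channel flux triggered by added potassium and thallium sulfate stimulus; B-score of peak minus minimum fluorescence over baseline after thallium stimulus; more negative B-score means stronger Kir2.1 block with less thallium influx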
KCNK9 block = KCNK9 potassium channel inhibitors, primary screen, HEK293 cells, thallium flux; Potassium channel subfamily K member 9 (Homo sapiens), Q9NPC2; FluxOR thallium flux fluorescence; stronger effect = lower value; B-score at 10 µM; hit rate 1.2% among 310,000; AID 488922, 2010;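 active means ratio B-score over 3 SD below the library mean, with starting fluorescence within 5 SD of its mean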;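 further: negative B-score means less thallium flux so channel inhibition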
hERG rescue = hERG rescue from dofetilide block, primary screen, cell-based, CHO-hERG, FluxOR thallium flux, dofetilide IC70 | Voltage-gated inwardly rectifying potassium channel KCNH2 (Homo sapiens), Q12809 | dofetilide IC70 present | activation (rescue from dofetilide block), less the hit threshold, % at 10 µM | hit rate 0.51% among 310,000 | AID 1511, 2009;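 active means activation above the mean of controls blocked by dofetilide plus 5 SD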;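 further: thallium influx through hERG after potassium depolarization seen as dye fluorescence rise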
KCNK3 block = human KCNK3 channel inhibitors, primary screen, CHO cells, FluxOR thallium flux, B-score; Potassium channel subfamily K member 3 (Homo sapiens), O14649; FluxOR fluorescence; stronger effect = lower value; B-score at 10 µM; hit rate 0.84% among 340,000; AID 602410, 2012;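 active means B-score under library mean minus 4 SD, starting fluorescence ratio at most library mean plus 5 SD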;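 further: more negative B-score means stronger inhibition of thallium flux through KCNK3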
KCNQ1 block = inhibitors of human KCNQ1 channel, primary screen, cell-based, thallium flux, high-throughput; AID 2642, 2010; Potassium voltage-gated channel subfamily KQT member 1 (Homo sapiens), P51787; CHO-K1 KCNQ1, FluxOR thallium flux fluorescence; stronger effect = higher value; B-score at 10 µM; hit rate 1.3% among 310,000;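 active means compounds whose thallium flux B-score, printed positive for inhibition, exceeds three library SD while starting fluorescence stays within three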;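 further: channel opened by potassium depolarization with thallium stimulus after 20 min compound exposure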
KCNQ1 block val = KCNQ1 potassium channel inhibitors, confirmation, cell-based, Tl flux, duplicate. shares compounds with KCNQ1 block. KCNQ1 cell line, FluxOR thallium flux fluorescence. inhibition, % at 10 µM. hit rate 93% among 1,600. AID 588353, 2011;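 active means primary screen active, with duplicate mean exceeding buffer control mean plus 3 SD of buffer wells, cut at about 28% in these data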
CHO Tl flux = thallium flux effects in parental CHO cells, counter-screen for KCNQ1 inhibitor project, cell-based, Tl flux | parental CHO-K1, FluxOR thallium flux fluorescence ratio; stronger effect = lower value; zero means no signal rise above baseline | fluorescence ratio (Tl flux) at 10 µM | hit rate 21% among 1,600 | shares compounds with KCNQ1 block;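 active means mean of duplicate thallium-flux fluorescence ratios in parental host cells more than 5 SD below the buffer control mean, cut at about 0.38 in these data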;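 further: ratio is peak minus minimum fluorescence divided by baseline fluorescence; actives read low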
KCNQ1 ephys val = KCNQ1 channel inhibitors, confirmation, orthogonal assay, cell-based, automated electrophysiology; shares compounds with KCNQ1 block; KCNQ1-CHO cells, automated patch clamp current; calls only at 10 µM; hit rate 20% among 490;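 active means KCNQ1 current drop exceeding 3 SD of negative control wells, seen in both duplicate runs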;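 further: steady state current during a 2 s step from -80 to +40 mV; negative values mean current inhibition and positive values mean potentiation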
KCNQ2 inh = KCNQ2 channel inhibition, selectivity assay for KCNQ1 inhibitor project, cell-based | inhibition, % at 10 µM | KCNQ2 cells, FluxOR thallium flux fluorescence | shares compounds with KCNQ1 block | AID 651746, 2012 | hit rate 71% among 1,600;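 active means mean percent inhibition of the KCNQ2 thallium signal more than 5 SD above the buffer-only control wells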;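 further: KCNQ2 expressed in CHO cells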
KCNQ1-KCNE1 inh = KCNQ1/KCNE1 channel inhibition, selectivity assay for KCNQ1 inhibitor project, CHO-K1 cells, thallium flux, FluxOR; hit rate 77% among 1,600; FluxOR thallium flux fluorescence; shares compounds with KCNQ1 block; inhibition, % at 10 µM; AID 652147, 2013;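 active means mean percent inhibition of duplicate wells above the buffer-only control mean plus 3 SD of those controls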
Target sequence (P51787 whole entry, looked up): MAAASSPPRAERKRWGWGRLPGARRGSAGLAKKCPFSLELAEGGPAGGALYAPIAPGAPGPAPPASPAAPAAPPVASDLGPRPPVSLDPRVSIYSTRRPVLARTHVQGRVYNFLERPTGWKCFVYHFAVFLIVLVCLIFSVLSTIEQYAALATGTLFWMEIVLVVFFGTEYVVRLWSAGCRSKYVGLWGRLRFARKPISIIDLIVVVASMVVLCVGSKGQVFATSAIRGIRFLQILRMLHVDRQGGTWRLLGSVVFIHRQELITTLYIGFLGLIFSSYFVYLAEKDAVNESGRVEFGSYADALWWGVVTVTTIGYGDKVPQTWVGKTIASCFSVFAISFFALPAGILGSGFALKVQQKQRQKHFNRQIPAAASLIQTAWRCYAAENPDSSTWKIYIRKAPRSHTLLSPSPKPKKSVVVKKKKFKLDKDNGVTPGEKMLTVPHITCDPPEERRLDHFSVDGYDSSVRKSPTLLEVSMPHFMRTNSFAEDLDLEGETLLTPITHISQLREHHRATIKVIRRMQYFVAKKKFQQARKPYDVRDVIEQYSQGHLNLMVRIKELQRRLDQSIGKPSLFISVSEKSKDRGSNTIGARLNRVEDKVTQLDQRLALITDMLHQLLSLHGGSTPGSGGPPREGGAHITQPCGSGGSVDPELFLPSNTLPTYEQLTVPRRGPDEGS
KCNK9 block conf = KCNK9 potassium channel inhibitors, confirmation, HEK293 cells, thallium flux, duplicate; hit rate 43% among 4,900; inhibition, % at 10 µM; FluxOR thallium flux fluorescence; shares compounds with KCNK9 block;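 active means thallium signal inhibited by more than 5 SD of the compound-free buffer control wells, on both duplicate plates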
Kir21 sel = mouse Kir2.1 channel inhibition, confirmation, selectivity assay for KCNK9 modulator project, cell-based, HEK293, thallium flux | shares compounds with KCNK9 block | Kir2.1 cells, FluxOR thallium flux fluorescence | inhibition, % at 10 µM | hit rate 4% among 4,900;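 active means thallium signal drop more than 5 SD beyond the mean of the no-compound control wells, seen in both duplicate plates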;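 further: signal is fluorescence rise after thallium addition divided by baseline fluorescence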
HEK293 Tl ctr = thallium flux in non-induced HEK293 cells, confirmation, counter-screen for KCNK9 inhibitor project, cell-based, second counter screen, non-induced KCNK9-HEK293; shares compounds with KCNK9 block; FluxOR thallium flux; inhibition, % at 10 µM; hit rate 40% among 4,900;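 active means thallium signal drop beyond 5 SD of the untreated control mean, on both duplicate plates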
Each line names hits and unclear results; the compound was inactive in the other large screens (follow-up assays come after a bar, where shown). Shown are actives, neighbours in structure and some others; about 3.8% of the full set was active somewhere.

CC(=O)Nc1cccc(-c2csc(Nc3cc(C)ccn3)n2)c1	KCNQ1 block 6 | KCNQ1 block val 70 | CHO Tl flux inactive | KCNQ2 inh 90% | KCNQ1-KCNE1 inh 38%
Cc1cccc2sc(N(CCCN(C)C)C(=O)c3ccc(C(=O)c4ccccc4)cc3)nc12	none | KCNK9 block conf inactive | Kir21 sel inactive | HEK293 Tl ctr inactive
CCN(CC)C(=O)c1ccc(COc2ccc(Cl)c(C)c2)o1	KCNQ1 block 11 | KCNQ1 block val 114 | CHO Tl flux inactive | KCNQ1 ephys val inactive | KCNQ2 inh 130% | KCNQ1-KCNE1 inh 109%
CC(=O)c1ccc2c(c1)C1C=CCC1C(c1cc3c(cc1Br)OCO3)N2 (stereo not drawn)	KCNK9 block -8.7, KCNQ1 block 8 | KCNQ1 block val 140 | CHO Tl flux inactive | KCNQ1 ephys val inactive | KCNQ2 inh 99% | KCNQ1-KCNE1 inh 145% | KCNK9 block conf 50% | Kir21 sel inactive | HEK293 Tl ctr 37%
Cc1ccc(-n2cccn2)c(CN2CCCC(C(=O)c3ccc4c(c3)OCO4)C2)c1 (stereo not drawn)	KCNQ1 block 8 | KCNQ1 block val 66 | CHO Tl flux inactive | KCNQ2 inh 112% | KCNQ1-KCNE1 inh 80% | KCNK9 block conf inactive | Kir21 sel inactive | HEK293 Tl ctr inactive
Cc1cc(C)n(-c2nc(SCCN(C)C)c3c4c(sc3n2)CCCC4)n1	Kir21 inh -8, KCNK9 block -9.8, KCNQ1 block 14 | KCNQ1 block val 88 | CHO Tl flux inactive | KCNQ2 inh 109% | KCNQ1-KCNE1 inh 112% | KCNK9 block conf 44% | Kir21 sel 44% | HEK293 Tl ctr 28%
Cc1ccc(C(=O)COC(=O)CSc2cccc3cccnc23)c(C)c1	none | KCNK9 block conf inactive | Kir21 sel inactive | HEK293 Tl ctr inactive
CCCNC(=O)c1onc(CSc2ccc(Cl)cc2)c1C(=O)NCCC(C)C	none | KCNK9 block conf inactive | Kir21 sel inactive | HEK293 Tl ctr inactive
CC(Cc1cccs1)NC(=S)Nc1ccc(Cl)cc1 (stereo not drawn)	Kir21 inh -4.2, KCNK9 block -10, KCNQ1 block 8 | KCNQ1 block val 50 | CHO Tl flux inactive | KCNQ2 inh 67% | KCNQ1-KCNE1 inh 66% | KCNK9 block conf 38% | Kir21 sel inactive | HEK293 Tl ctr inactive
CCn1cnc2c1c(=O)n(Cc1cccc([N+](=O)[O-])c1)c(=O)n2Cc1ccccc1	none | KCNK9 block conf inactive | Kir21 sel inactive | HEK293 Tl ctr inactive
CCN1CCN(S(=O)(=O)c2ccc(Cl)c(C(=O)N(CCc3ccccc3)Cc3ccccc3)c2)CC1	none (no result: KCNQ1 act, Kir21 inh, KCNK9 block, hERG rescue, KCNQ1 block)
Fc1ccc(CCNC(=S)Nc2ccc(F)c(Cl)c2)cc1	KCNQ1 block 9 | KCNQ1 block val 48.5 | CHO Tl flux inactive | KCNQ2 inh inactive | KCNQ1-KCNE1 inh inactive
C=CCN=C1CCCc2c1[nH]c1ccc(C)cc21	KCNQ1 block 6 | KCNQ1 block val 54 | CHO Tl flux inactive | KCNQ2 inh inactive | KCNQ1-KCNE1 inh 46%
CCOc1ccccc1NC(=O)C(NCC1CCCCC1)c1ccccc1 (stereo not drawn)	KCNK9 block -8.9, KCNQ1 block 10 | KCNQ1 block val 131 | CHO Tl flux inactive | KCNQ1 ephys val inactive | KCNQ2 inh 125% | KCNQ1-KCNE1 inh 156% | KCNK9 block conf 46% | Kir21 sel inactive | HEK293 Tl ctr 40%
COc1ccccc1CCNC(=O)c1cc(COc2cccc(C(F)(F)F)c2)on1	KCNQ1 block 7 | KCNQ1 block val 100 | CHO Tl flux inactive | KCNQ1 ephys val inactive | KCNQ2 inh 88% | KCNQ1-KCNE1 inh 98% | KCNK9 block conf inactive | Kir21 sel inactive | HEK293 Tl ctr inactive
Cc1cc(C)nc(NC(=NCCc2c[nH]c3ccccc23)NC(=O)Nc2ccccc2)n1	KCNQ1 block 7 | KCNQ1 block val 134 | CHO Tl flux 0.38 | KCNQ2 inh 87% | KCNQ1-KCNE1 inh 199% | KCNK9 block conf inactive | Kir21 sel inactive | HEK293 Tl ctr inactive
Cc1cc(C(=O)Nc2ccc(Cl)cc2)c(C)n1-c1ccccc1	KCNQ1 block 13 | KCNQ1 block val 124 | CHO Tl flux inactive | KCNQ1 ephys val inactive | KCNQ2 inh 115% | KCNQ1-KCNE1 inh 98% | KCNK9 block conf inactive | Kir21 sel inactive | HEK293 Tl ctr inactive
CCOc1ccc(OC(=O)NC(c2ccccc2)C(Cl)(Cl)Cl)cc1 (stereo not drawn)	KCNQ1 block 8 | KCNQ1 block val 111 | CHO Tl flux inactive | KCNQ2 inh 101% | KCNQ1-KCNE1 inh 168% | KCNK9 block conf inactive | Kir21 sel inactive | HEK293 Tl ctr inactive
